Test results taken from the RNAGym collection of RNA variant scans (doi:10.1126/science.aae0568).
This sample holds only a part of the variants without activity.

B1: tRNA (parent)
chain: GUUCCGUUGGCGUAAUGGUAACGCGUCUCCCUCCUAAGGAGAAGACUGCGGGUUCGAGUCCCGUACGGAACG

Variants of: B1
Assay: yeast fitness relative to wild type (ratio to wild type); higher = fitter; tRNA-Arg(CCU), competitive growth, 37 C, YPD
How it was run: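 Variants of the tRNA-Arg(CCU) gene, chemically synthesised with a 3% per-site mutation rate at 69 sites, were placed at the native genomic locus in Saccharomyces cerevisiae. The pooled strains were competed in YPD at 37°C for 24 hours in six parallel replicates. Gene amplicons from the start population and from each end population were read by 100-nucleotide paired-end sequencing. Darwinian fitness relative to wild type came from changes in genotype frequencies; genotypes needed ≥ 100 starting reads, and estimates < 0.5 were set to 0.5.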

Variant | yeast fitness
C11U G17U A40U A42U C49G G51A C66A G68C | ≤ 0.5
C11U G58A A65G | 0.777
C11U U13A A20C C22G | ≤ 0.5
C11U G23A C60G C62A | ≤ 0.5
C11U C61U | 0.827
C11U G25A C66U A70C | 0.688
C11U C66U | 0.931
C11U C61A C62U G63C A70U | ≤ 0.5
C11U G48A C49A U54A | ≤ 0.5
C11U C55G A70C | 0.541
C11U U13A U32C C49U | ≤ 0.5
C11U U13A C30A C33A A57U | ≤ 0.5
C11U U13C A14G C24A A43C G50C C60G | ≤ 0.5
C11U U16C C31U U54C | ≤ 0.5
C11U G12A C61U | 0.511
C11U U16C C33A U53C | ≤ 0.5
C11U U16C C24U A42C G56C A65C | ≤ 0.5
C11U G18A G23C C34U | ≤ 0.5
C11U U13C C30U | 0.769
C11U G17C A21U | 0.541
C11U U16A C24G A42C | ≤ 0.5
C11U G39C G58A A70U | ≤ 0.5
C11U U13G A20U U53G | ≤ 0.5
C11U G44A A65C | 0.704

Variant | yeast fitness
C11U U13A C62U | 0.721
C11U U16C C31U A69G | ≤ 0.5
C11U G56C A57U C60U | ≤ 0.5
C11U U16A A36G A43G C62A | ≤ 0.5
C11U G56C C62U | 0.575
C11U G44A G63A | 0.74
C11U C55G A69C | 0.509
C11U G18A A40U | ≤ 0.5
C11U G17A A57G | ≤ 0.5
C11U G51A G63C A69U | ≤ 0.5
C11U G17C A21C C24A G41A C46G C61A | ≤ 0.5
C11U G25A A43G G51C C55G | 0.695
C11U G44A C55G | 0.572
C11U C61G A65C | 0.609
C11U U16G | 0.823
C11U U16C | 1.02
C11U U16A C60G C62G | ≤ 0.5
C11U G12A A15C C31A G51A | ≤ 0.5
C11U G39C G41A | ≤ 0.5
C11U U13C C27G A69C | ≤ 0.5
C11U G48A C62A | 0.762
C11U G56C | 0.709
C11U G41C C60G | 0.647
C11U G51A G56A U59C | ≤ 0.5

Variant | yeast fitness
C11U G18C G39C | ≤ 0.5
C11U G48A C55A G58C | ≤ 0.5
C11U C61U A70G | 0.77
C11U G44C G67A | 0.638
C11U G12A G44C C46U U59A | ≤ 0.5
C11U U13C C30A G52A A69U | ≤ 0.5
C11U G48A G51C G68U | 0.59
C11U G41A A65U | 0.515
C11U G12A C66U | 0.587
C11U U13C C29U A37C G39A C46A | ≤ 0.5
C11U G17C | 0.768
C11U G41C G68A A69C | ≤ 0.5
C11U G18C | 0.728
C11U G41A A42G A70U | ≤ 0.5
C11U U16C G58C | 0.653
C11U G39C C55A | ≤ 0.5
C11U G39C C55G | ≤ 0.5
C11U G44C C62A | ≤ 0.5
C11U G25C C34A | 0.557
C11U G38A | 1.02
C11U U13A C27G C46A C49G | ≤ 0.5
C11U G48A | 0.972
C11U C62G A69U | 0.578
C11U U19A A37C A40C | 0.501

Variant | yeast fitness
C11U C60G G67A | 0.549
C11U U13G C29U C34G C46G G58A | ≤ 0.5
C11U G38C C55G G67A | ≤ 0.5
C11U G56A A65C | 0.732
C11U C55G | 0.594
C11U G51A U59A | ≤ 0.5
C11U G23C G58A | 0.669
C11U U16A A36C A43G C62G A65U | ≤ 0.5
C11U G44A U53G | 0.529
C11U G44C C61U | 0.528
C11U C61U G68A | 0.615
C11U G12A C24U U47C | ≤ 0.5
C11U C62U A70C | 0.698
C11U G58A G63A | 0.74
C11U G39C C66U | 0.558
C11U G50C | 0.759
C11U U19A A21C A42G | 0.568
C11U G25A C29A A42C A45G | ≤ 0.5
C11U G38A C60G | ≤ 0.5
C11U U13C A42U C55A G56A | 0.762
C11U G52A A69C | 0.865
C11U U13C A69C | 0.737
C11U C55G C66U | ≤ 0.5
C11U G48A A65C | 0.663

Variant | yeast fitness
C11U G48A A65U | 0.792
C11U G58A | 1.01
C11U G51A G58A A70C | ≤ 0.5
C11U C55U G68C | 0.537
C11U G17A C49U | 0.596
C11U G25C C55U | ≤ 0.5
C11U C62U A69C | 0.842
C11U U13G U19A C22G G25A | 0.604
C11U C62A | 0.743
C11U C62G | 0.912
C11U C62U | 0.943
C11U G50A G63A | 0.606
C11U G18A G23A A36U G48C | ≤ 0.5
C11U G51A | 0.727
C11U G12C A21U U32A | 0.694
C11U G17C A37G G56C C61A A65G C66G | ≤ 0.5
C11U U13C | 0.954
C11U U13A | 0.832
C11U G41C A42G | 0.547
C11U G17A C34U C55G | ≤ 0.5
C11U G38C U64G A70C | ≤ 0.5
C11U U13C A42U G63A | ≤ 0.5
C11U G38C C62G | 0.542
C11U G56C C62U G68U | ≤ 0.5

Variant | yeast fitness
C11U G51A C61G | ≤ 0.5
C11U G48A G51C | 0.832
C11U G48A G51A | 0.724
C11U G23C | 0.757
C11U G25A A57U | ≤ 0.5
C11U G25A A57C C60U G67C | ≤ 0.5
C11U G18A A43U | 0.533
C11U G52C G67C | ≤ 0.5
C11U G18C G23C A57C | ≤ 0.5
C11U U16A G67A | 0.551
C11U G52C A69G | ≤ 0.5
C11U G67C | 0.792
C11U G48C A65G | 0.714
C11U G25A A70C | 0.892
C11U G48A G67C | 0.731
C11U U16C C27G C34G G67A | ≤ 0.5
C11U G44A C61A | 0.823
C11U G12C C46A | ≤ 0.5
C11U U16C C27U C31A U35C C55G C66U | ≤ 0.5
C11U G12A A15C C31A G51A C66U | 0.594
C11U C60A | 0.631
C11U G25A U59G | 0.538
C11U C55G G67A | ≤ 0.5
C11U C60G C62U G68C | 0.505

Variant | yeast fitness
C11U G25C | 0.982
C11U G51A A65U | ≤ 0.5
C11U C61A G67A | 0.53
C11U G63C | 0.725
C11U G17C A45G | 0.586
C11U G52C C61G | ≤ 0.5
C11U U16A U47C | 0.838
C11U U13A G25A | 0.716
C11U U16C U19A C29U | ≤ 0.5
C11U G25A A43G | 0.592
C11U U13G A21G U26C C27G G48C G67A | ≤ 0.5
C11U G38A A40U G52C G68C A69G | ≤ 0.5
C11U G52C C66U | ≤ 0.5
C11U G44C G58A | 0.712
C11U U16A C29A A45U | 0.605
C11U G38A A43C A65C | ≤ 0.5
C11U G48A U54C | 0.677
C11U G63C C66U | ≤ 0.5
C11U G44A C60G U64C | ≤ 0.5
C11U G38A C60U G67C | ≤ 0.5
C11U G18A C31U A40U U47G | ≤ 0.5
C11U G41C | 0.852
C11U C62G C66A | ≤ 0.5
